ChEMBL document CHEMBL4477183, “Antimicrobial Peptide from the Wild Bee Hylaeus signatus Venom and Its Analogues: Structure-Activity Study and Synergistic Effect with Antibiotics” (J Nat Prod, 2016)

How the values were obtained:
[1] = test system: Staphylococcus aureus; assay: Antimicrobial activity against Staphylococcus aureus 6271 assessed as reduction in bacterial growth after 20 hrs by broth microdilution assay; conditions: Staphylococcus aureus, 6271, 20 h
[2] = test system: Candida albicans; assay: Antifungal activity against Candida albicans assessed as reduction in fungal growth after 20 hrs by […]; format: functional
In short: (§1)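 Broth microdilution in LB (YPG for C. albicans) with 2-fold serial dilutions, final 0.1–100 μM. Mid-log cells grown 3–5 h at 37 °C were added at about 5 × 10^5 cfu/mL, then incubated 20 h at 37 °C with shaking. A540 was read every 15 min to build growth curves. Medium with cells served as growth control; at least three runs in duplicate.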

[3] = test system: Pseudomonas aeruginosa; assay: Ratio of MIC for Pseudomonas aeruginosa to PC50 for induction of permeabilization in Pseudomonas aeruginosa; format: functional
In short: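 PC50: washed 10^8 cfu/mL cells in PBS pH 7 with PI 10 μg/mL, peptide 0.31–80 μM, 90 min at 37 °C dark, fluorescence 544/620 nm as % of 4 μM octenidine, interpolated from log-concentration curve.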

[4] = test system: Pseudomonas aeruginosa; assay: Antimicrobial activity against Pseudomonas aeruginosa clinical isolates assessed as FIC index in presence of rifampicin after 20 hrs by drop diffusion test; format: functional
[5] = test system: Staphylococcus aureus; assay: Antimicrobial activity against Staphylococcus aureus clinical isolates from university hospital in Motol assessed as reduction in bacterial growth after 20 hrs by drop diffusion test; format: functional
[6] = test system: Staphylococcus epidermidis; assay: Antimicrobial activity against Staphylococcus epidermidis assessed as reduction in bacterial growth after 20 hrs by broth microdilution assay
[7] = test system: Staphylococcus aureus; assay: Antimicrobial activity against Staphylococcus aureus clinical isolates from Liberec regional hospital assessed as reduction in bacterial growth after 20 hrs by broth microdilution assay
[8] = test system: Bacillus subtilis; assay: Antimicrobial activity against Bacillus subtilis assessed as reduction in bacterial growth after 20 hrs by […]; format: functional
In short: as §1

[9] = test system: Pseudomonas aeruginosa; assay: Antimicrobial activity against Pseudomonas aeruginosa 5482 assessed as reduction in bacterial growth after 20 hrs […]; format: functional; conditions: Pseudomonas aeruginosa, 5482, 20 h
In short: as §1

[10] = Hemolytic activity in human type RBC after 1 hr; format: ADME, cell-based, Erythrocyte; conditions: red blood cells (erythrocytes), read-out: LC50
In short: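 Peptides at 2.5–400 μM were incubated with a 4% suspension of human erythrocytes in physiological solution for 1 h at 37 °C, then centrifuged at 250g for 5 min; supernatant A540 was read. Saline-treated cells gave 0% lysis and 0.2% Triton X-100 gave 100%. LC50 is the concentration lysing 50% of cells; duplicates in at least two independent experiments.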

[11] = test system: Staphylococcus aureus; assay: Antimicrobial activity against Staphylococcus aureus clinical isolates assessed as FIC index in presence of amoxicillin after 20 hrs by drop diffusion test; format: functional
[12] = test system: Pseudomonas aeruginosa; assay: Antimicrobial activity against Pseudomonas aeruginosa clinical isolates assessed as FIC index in presence of tetracycline after 20 hrs by drop diffusion test; format: functional
[13] = test system: Escherichia coli; assay: Antimicrobial activity against Escherichia coli assessed as reduction in bacterial growth after 20 hrs by […]; format: functional
In short: as §1

[14] = test system: Micrococcus luteus; assay: Antimicrobial activity against Micrococcus luteus assessed as reduction in bacterial growth after 20 hrs by […]; format: functional
In short: as §1

[15] = test system: Pseudomonas aeruginosa; assay: Antimicrobial activity against Pseudomonas aeruginosa clinical isolates assessed as reduction in bacterial growth after 20 hrs by […]; format: functional
In short: as §1

[16] = test system: Staphylococcus aureus; assay: Antimicrobial activity against Staphylococcus aureus clinical isolates from Liberec regional hospital assessed as reduction in bacterial growth after 20 hrs by […]; format: functional
In short: as §1

## H-GILSSLWKKLKKWIAK-NH2
[1]
  MIC: 2.5 µM
[2]
  MIC: 13 µM
[3]
  Ratio: 19
[4]
  fractional inhibitory concentration index (FICI): 0.29
[5]
  MIC: 2 µM
[6]
  MIC: 1.6 µM
[7]
  MIC: 1.8 µM
[8]
  MIC: ≤ 7 µM
[9]
  MIC: 13 µM
[10]
  HC50 at 1 h: 57 µM
[11]
  fractional inhibitory concentration index (FICI): 0.58
[12]
  fractional inhibitory concentration index (FICI): 0.42
[13]
  MIC: 2.5 µM
[14]
  MIC: ≤ 3 µM
[15]
  MIC: 24 µM

## H-GILSSWLKKLKKIIAK-NH2
[1]
  MIC: 16 µM
[2]
  MIC: 17 µM
[4]
  fractional inhibitory concentration index (FICI): 0.4
[5]
  MIC: 16 µM
[6]
  MIC: 2 µM
[8]
  MIC: ≤ 7 µM
[9]
  MIC: 4 µM
[10]
  HC50 at 1 h: > 400 µM
[11]
  fractional inhibitory concentration index (FICI): 0.37
[12]
  fractional inhibitory concentration index (FICI): 0.65
[13]
  MIC: 11 µM
[14]
  MIC: ≤ 3 µM
[15]
  MIC: 5.9 µM
[16]
  MIC: 6.6 µM

## H-GIMSSLMKKLAKHIAK-NH2
[1]
  MIC: 63 µM
[2]
  MIC: 14 µM
[4]
  fractional inhibitory concentration index (FICI): 0.25
[5]
  MIC: 63 µM
[6]
  MIC: 6.2 µM
[7]
  MIC: 35 µM
[8]
  MIC: ≤ 7 µM
[9]
  MIC: 7.9 µM
[10]
  HC50 at 1 h: > 400 µM
[11]
  fractional inhibitory concentration index (FICI): 0.31
[12]
  fractional inhibitory concentration index (FICI): 0.54
[13]
  MIC: 15 µM
[14]
  MIC: ≤ 3 µM
[15]
  MIC: 20 µM

## H-GIMSSLMKKLAKIIAK-NH2
[1]
  MIC: 9 µM
[2]
  MIC: 11 µM
[4]
  fractional inhibitory concentration index (FICI): 0.43
[5]
  MIC: 10 µM
[6]
  MIC: 5 µM
[7]
  MIC: 5.2 µM
[8]
  MIC: ≤ 7 µM
[9]
  MIC: 4.5 µM
[10]
  HC50 at 1 h: 88 µM
[11]
  fractional inhibitory concentration index (FICI): 0.5
[12]
  fractional inhibitory concentration index (FICI): 0.79
[13]
  MIC: 3.7 µM
[14]
  MIC: ≤ 3 µM
[15]
  MIC: 9.3 µM

## H-GIMSSLMKKLAKIIKK-NH2
[1]
  MIC: 33 µM
[2]
  MIC: 7.6 µM
[4]
  fractional inhibitory concentration index (FICI): 0.42
[5]
  MIC: 17 µM
[6]
  MIC: 2.9 µM
[7]
  MIC: 8.6 µM
[8]
  MIC: ≤ 7 µM
[9]
  MIC: 5.2 µM
[10]
  HC50 at 1 h: > 400 µM
[11]
  fractional inhibitory concentration index (FICI): 0.38
[12]
  fractional inhibitory concentration index (FICI): 0.54
[13]
  MIC: 15 µM
[14]
  MIC: ≤ 3 µM
[15]
  MIC: 10 µM

## H-GIMSSLMKKLKKIIKK-NH2
[1]
  MIC: 54 µM
[2]
  MIC: 6.3 µM
[4]
  fractional inhibitory concentration index (FICI): 0.36
[5]
  MIC: 65 µM
[6]
  MIC: 1.7 µM
[7]
  MIC: 18 µM
[8]
  MIC: ≤ 7 µM
[9]
  MIC: 7.1 µM
[10]
  HC50 at 1 h: > 400 µM
[11]
  fractional inhibitory concentration index (FICI): 0.17
[12]
  fractional inhibitory concentration index (FICI): 0.63
[13]
  MIC: 22 µM
[14]
  MIC: ≤ 3 µM
[15]
  MIC: 9.9 µM

## H-GKLSSLWKKLKKIIAK-NH2
[1]
  MIC: 26 µM
[2]
  MIC: 34 µM
[4]
  fractional inhibitory concentration index (FICI): 0.29
[5]
  MIC: 27 µM
[6]
  MIC: 2.5 µM
[7]
  MIC: 11 µM
[8]
  MIC: ≤ 7 µM
[9]
  MIC: 6.8 µM
[10]
  HC50 at 1 h: > 400 µM
[11]
  fractional inhibitory concentration index (FICI): 0.25
[12]
  fractional inhibitory concentration index (FICI): 0.54
[13]
  MIC: 20 µM
[14]
  MIC: ≤ 3 µM
[15]
  MIC: 19 µM

## H-KILSSLLKKLKKIIAK-NH2
[1]
  MIC: 32 µM
[2]
  MIC: 25 µM
[4]
  fractional inhibitory concentration index (FICI): 0.26
[5]
  MIC: 10 µM
[6]
  MIC: 1.4 µM
[8]
  MIC: ≤ 7 µM
[9]
  MIC: 5 µM
[10]
  HC50 at 1 h: 364 µM
[11]
  fractional inhibitory concentration index (FICI): 0.29
[12]
  fractional inhibitory concentration index (FICI): 0.71
[13]
  MIC: 16 µM
[14]
  MIC: ≤ 3 µM
[15]
  MIC: 16 µM
[16]
  MIC: 5.5 µM
